Compound activity deposited in PubChem by The Scripps Research Institute Molecular Screening Center.
In the library only some 1.9% were active in any assay of this set; here they are far more common.
DAGLB inhibitor = blocks human DAGLB lipase activity | Q8NCG7 | HEK293T DAGLB membrane lysate, EnzChek fluorogenic substrate | inhibition, % at 5.17 µM | 340,000 tested, 0.059% active | AID 504411; in the data active means inhibition above about 34%;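 further: 0% = enzyme with vehicle and 100% = wells lacking enzyme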
PLCg1 inh = blocks human PLC-gamma1 enzyme activity | P19174 | purified PLC-gamma1, fluorogenic substrate, fluorescence | inhibition, % at 12.2 µM | 370,000 tested, 0.84% active | AID 720700
Target sequence (P19174 whole entry, looked up): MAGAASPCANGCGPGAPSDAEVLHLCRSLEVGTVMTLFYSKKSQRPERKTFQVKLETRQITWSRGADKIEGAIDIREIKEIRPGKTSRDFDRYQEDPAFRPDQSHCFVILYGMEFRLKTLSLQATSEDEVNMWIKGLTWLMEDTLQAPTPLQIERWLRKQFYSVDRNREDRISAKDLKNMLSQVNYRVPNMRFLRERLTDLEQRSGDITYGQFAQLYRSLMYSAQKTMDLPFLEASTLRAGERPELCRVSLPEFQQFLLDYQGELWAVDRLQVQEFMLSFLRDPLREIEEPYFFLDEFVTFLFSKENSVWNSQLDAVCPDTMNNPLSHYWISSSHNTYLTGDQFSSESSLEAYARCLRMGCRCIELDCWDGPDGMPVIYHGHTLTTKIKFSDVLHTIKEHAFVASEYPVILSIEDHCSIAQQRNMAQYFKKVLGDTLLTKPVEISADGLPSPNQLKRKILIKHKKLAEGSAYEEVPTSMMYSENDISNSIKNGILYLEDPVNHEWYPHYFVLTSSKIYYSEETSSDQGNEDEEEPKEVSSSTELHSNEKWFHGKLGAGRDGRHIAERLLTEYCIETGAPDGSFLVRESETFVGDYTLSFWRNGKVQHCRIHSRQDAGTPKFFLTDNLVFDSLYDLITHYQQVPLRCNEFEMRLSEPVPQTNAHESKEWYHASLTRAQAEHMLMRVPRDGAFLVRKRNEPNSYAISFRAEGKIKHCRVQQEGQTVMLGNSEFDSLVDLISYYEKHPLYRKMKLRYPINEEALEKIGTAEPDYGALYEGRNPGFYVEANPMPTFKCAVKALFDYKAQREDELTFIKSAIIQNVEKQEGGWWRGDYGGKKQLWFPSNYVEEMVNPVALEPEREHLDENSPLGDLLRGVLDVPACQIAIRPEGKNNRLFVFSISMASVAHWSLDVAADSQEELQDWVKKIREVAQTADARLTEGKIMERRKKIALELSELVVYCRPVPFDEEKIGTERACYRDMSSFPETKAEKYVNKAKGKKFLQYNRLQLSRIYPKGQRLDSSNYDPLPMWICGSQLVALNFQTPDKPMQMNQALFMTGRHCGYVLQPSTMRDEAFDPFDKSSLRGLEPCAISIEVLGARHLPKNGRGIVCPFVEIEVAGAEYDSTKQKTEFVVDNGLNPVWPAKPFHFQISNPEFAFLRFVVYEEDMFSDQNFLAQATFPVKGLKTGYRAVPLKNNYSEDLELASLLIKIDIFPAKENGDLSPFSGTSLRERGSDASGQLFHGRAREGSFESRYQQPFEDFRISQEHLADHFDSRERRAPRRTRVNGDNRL
sPLA2-III inh = Inhibits HGIII-sPLA2 liposome hydrolysis, primary screen. Q9NZ20. QFRET BODIPY PC-A2 liposome hydrolysis, fluorescence. inhibition, % at 12.2 µM. 370,000 tested, 0.56% active. AID 743126;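 active means inhibition above mean plus 3 SD of compounds lying within the high and low control bounds, cut at about 19% in these data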;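 further: 0% = median of test compound wells and 100% = no enzyme DMSO wells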
PLC-beta3 inh = blocks human PLC-beta3 enzyme activity. Purified PLC-beta3, fluorogenic substrate, fluorescence. AID 720704. 370,000 tested, 0.18% active. inhibition, % at 12.2 µM. Q01970; in the data active means inhibition above about 11%;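 further: 0% = median of compound wells on plate and 100% = full blocker control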
Tb MetRS inh = Trypanosoma brucei MetRS inhibition; purified T. brucei MetRS, ATP depletion, Kinase-Glo luminescence; inhibition, % at 11.9 µM; 360,000 tested, 0.4% active; AID 624268;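 active means inhibition above a per-plate cutoff of the control wells' mean inhibition plus 3 SD, cut at about 5.5% in these data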;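 further: 0% = DMSO wells median and 100% = median of wells with control inhibitor compound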
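technique = Kinase-Glo luminescence, ATP depletion format | system = purified MetRS (methionyl-tRNA synthetase) enzyme from Trypanosoma brucei | timing = 15 min preincubation, 2 h reaction, all 25 °C | evaluation = percent inhibition versus plate control medians | dosing = single dose, 11.9 µM final nominal, 0.9% final DMSO | also added = substrates ATP, L-methionine and bulk Escherichia coli tRNA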
PLCgamma1 ctr = counter-screen for PLC-beta3 inhibitors: inhibitors of human PLC-gamma1; shares compounds with PLCg1 inh; purified PLC-gamma1, fluorogenic substrate, fluorescence; inhibition, % at 12.3 µM; 3,300 tested, 3.1% active; AID 743258
PLCbeta3 conf = human PLC-beta3 inhibition, confirmation; 3,300 tested, 1% active; purified PLC-beta3, fluorogenic substrate fluorescence; AID 743261; shares compounds with PLCg1 inh; inhibition, % at 12.3 µM; in the data active means inhibition above about 11%
Numbers without * were called inactive; . = no result shown. Unless noted, no stated cut-off is given here; in the data, active means inhibition above about 9.5%; inactive means the rest.

SMILES | DAGLB inhibitor | PLCg1 inh | sPLA2-III inh | PLC-beta3 inh | Tb MetRS inh | PLCgamma1 ctr | PLCbeta3 conf
CS(=O)(=O)N(Cc1ccc(C(=O)NC2CCCC2)cc1)c1ccccc1 | -2 | 13* | 7 | 1 | 0 | -6 | -14
CN(C)C(=O)CSc1nnc(CCN)o1 | 0 | 13* | 13 | 5 | 0 | -5 | -3
CCCN1C(=O)c2n[nH]c(C(C)C)c2C1c1cccc(C(F)(F)F)c1 (stereo not given) | . | -6 | 0 | 1 | . | . | .
CCOC(=O)N1CCN(Cc2nc3cc(NC(=O)C(C)C)ccc3n2C)CC1 | -2 | 12* | 10 | -2 | 0 | -8 | -8
O=C(CCc1nnc(Cc2c[nH]c3ccccc23)o1)NC1CCCC1 | 1 | 12* | -7 | 4 | 1 | -5 | -4
O=C(CNS(=O)(=O)c1ccc([N+](=O)[O-])cc1)N/N=C\c1ccc(O)cc1 | -4 | 4 | -11 | -3 | 0 | . | .
CC(C)C[C@H](NC(=O)C1CC1)C(=O)N1CCC[C@H]1C(=O)NCc1ccccc1 | . | 3 | -3 | 2 | . | . | .
O=C(NCCCN1CCc2ccccc2C1)Nc1ccc(Br)cc1 | 1 | 1 | -16 | 2 | 3 | . | .
Cc1ccc2c(c1)[C@H]1[C@H](CO2)[C@H](c2ccccc2)[C@]2(C)C(=O)N(CC3CCCO3)CC(=O)N12 (stereo not given in full) | -2 | 2 | 3 | 0 | 0 | . | .
O=C1CN(C(=O)COC(=O)c2cccc(Br)c2)c2ccccc2N1 | -4 | 14* | -3 | -10 | -1 | -2 | -1
Cc1cc(C)c(S(=O)(=O)Nc2cccc(-n3cnnn3)c2)c(C)c1 | 0 | 1 | -30 | 1 | 2 | . | .
Cc1c(-c2nnc(SCC(=O)O)n2-c2ccccc2Br)nnn1-c1ccccc1 | -1 | 14* | -5 | 2 | -1 | -7 | -27
Cc1cccc(NC(=O)C2CCCN2S(=O)(=O)c2cccnc2)c1C (stereo not given) | . | 1 | 5 | 3 | . | . | .
Nc1nc(-c2ccco2)nn1C(=O)c1ccc(Cl)cc1 | -1 | 9.8* | 9 | 5 | 0 | -6 | -9
COc1ccc(C(=O)Nc2ccc3[nH]ncc3c2)cc1 | 0 | -1 | -2 | -1 | -2 | . | .
COC1=C[C@H](C(=O)NCc2ccc(OC)cc2)C(C)C(c2ccccc2)CC1=O (stereo not given in full) | . | 2 | -3 | -3 | . | . | .
CCOc1ccc(CN(C)CC(=O)NCc2ccccc2)cc1 | -5 | 0 | 0 | -8 | 0 | . | .
COc1cc(CNCCO)cc(Cl)c1OCc1ccccc1Cl | -2 | 3 | 5 | 1 | -1 | . | .
O=C(COc1ccc(S(=O)(=O)N2CCCC2)cc1Cl)NC1CCCC1 | -2 | 13* | -9 | 0 | 0 | -8 | -5
Cc1cc(NC(=O)C2CC(c3ccc(Cl)cc3)=NO2)no1 (stereo not given) | -3 | 9 | 11 | 12* | 0 | -2 | 0
Cc1ccc(C(C)C)cc1NC(=O)Nc1ccc([N+](=O)[O-])cc1 | -8 | 5 | 4 | 12* | 1 | 5 | 10
COC(=O)[C@]12CCCCC=C1N(Cc1ccc(OC)cc1)C(=O)[C@@H]2CC(=O)NCCCCc1ccccc1 | . | 0 | -27 | -2 | . | . | .
Cc1nc2ccc(C(=O)N3CCN(C(=O)OCc4ccccc4)CC3)cc2n1C1CCCC1 | . | 2 | 3 | -4 | . | . | .
O=C(Nc1ccccc1N1CCN(C(=O)c2ccccc2)CC1)c1cccc(Cl)c1 | 0 | 1 | -3 | -7 | 0 | . | .
CCC(C)(C)NC(=O)C(c1ccc(OC)cc1)N(C(=O)CCC(=O)Nc1cc(C)on1)C1CC1 (stereo not given) | -2 | 11* | 15 | 2 | 0 | -3 | 0
SMILES | DAGLB inhibitor | PLCg1 inh | sPLA2-III inh | PLC-beta3 inh | Tb MetRS inh | PLCgamma1 ctr | PLCbeta3 conf
COCCCN1C(=O)[C@H](CC(=O)NCCc2ccccc2OC)[C@]2(C(=O)OC)CCCCC=C12 | . | -1 | 10 | -2 | . | . | .
Cc1ccc(-c2cc(C(=O)NN=Cc3cccc4ccccc34)[nH]n2)cc1C | . | 8 | -1 | 6 | . | . | .
CCOc1ccccc1NC(=O)COn1nnc2ccccc21 | -4 | 11* | 8 | 4 | -1 | -4 | -7
COc1ccccc1NC1=C(Cl)C(=O)OC1OC(=O)c1ccco1 (stereo not given) | 12 | 1 | 0 | -1 | 0 | . | .
O=[N+]([O-])c1ccc(Sc2ncccn2)c([N+](=O)[O-])c1 | . | 12* | 7 | 2 | 0 | 10* | 8
CCOc1ccc(NC(=O)C2CCCN2S(=O)(=O)c2ccc(OCC)cc2)cc1 (stereo not given) | -1 | 12* | -4 | -6 | 0 | -1 | 3
O=C(CCN1CCC2CCC(C2)C1)c1ccccc1 (stereo not given) | -2 | -1 | 4 | 4 | 0 | . | .
Cc1cc(C)cc(Nc2ccc3nonc3c2[N+](=O)[O-])c1 | 5 | 1 | -2 | -2 | 0 | . | .
Cc1ccc(SCc2cc(=O)[nH]c(Nc3nc(C)c4cccc(C)c4n3)n2)cc1 | -1 | 13* | 8 | 9 | 0 | -5 | -2
CCC(=O)Nc1ccc(C(=O)n2ccc(C)n2)cc1 | 0 | 0 | -4 | 0 | -1 | . | .
Cc1ccc(C(=O)CCC(=O)Nc2ccc(Cl)c(S(=O)(=O)Nc3cccc(Cl)c3)c2)cc1 | 1 | 11* | -40 | 2 | -1 | -2 | -9
CCc1ccccc1NC(=O)CN1CCN(C(=O)CNC(=O)c2ccc(N3CCCC3=O)cc2)CC1 | 2 | 12* | -7 | -4 | 0 | -4 | 2
COC(=O)C1=C(C)N(C)C(=NCc2ccc(C(F)(F)F)cc2)NC1c1cccc(Cl)c1 (stereo not given) | . | 1 | -14 | -2 | . | . | .
Cc1ccc(Cn2cc(CN3[C@H](CC(C)C)COc4cc(Br)ccc4S3(=O)=O)nn2)cc1 | . | 2 | 4 | 3 | . | . | .
CN(C)c1ncnc2[nH]ncc12 | 0 | 13* | 3 | 6 | 0 | -2 | 1
O=C(c1ccccc1)c1ccc(OCC(O)CNCc2ccc(Cl)cc2)cc1 (stereo not given) | -7 | 12* | -22 | 3 | -1 | -2 | -1
O=C(N[C@@H](Cc1cccnc1)C(=O)N1CCC[C@H]1C(=O)NC1CCCC1)c1cccs1 | . | 1 | 15 | -2 | . | . | .
CCOC(=O)N1CCN(C(=O)C[C@@H]2C[C@@]3(C(=O)OCC)CCC=C3N(Cc3ccc4c(c3)OCO4)C2=O)CC1 | . | 9.7* | -2 | -1 | 0 | -7 | -3
O=C(CSc1n[nH]c(-c2ccccc2)n1)Nc1ccc(F)cc1F | -3 | 0 | -12 | -6 | 0 | . | .
